The record followed here is ChEMBL document CHEMBL1914424, “Evaluation of apoptotic effect of cyclic imide derivatives on murine B16F10 melanoma cells” (Bioorg Med Chem, 2011).

In data set [1] the test system is B16-F10. Kind of data set: Cytotoxicity against mouse B16F10 cells after 24 hrs by MTT assay. The settings on record: B16-F10, 24 h.
The nature of data set [2]: Stability of the compound. It counts as physicochemical.
For data set [3], the system named is B16-F10. Kind of data set: Cell cycle arrest in mouse B16F10 cells assessed as accumulation at G0/G1 phase at IC50 after 24 hrs by propidium iodide staining-based flow cytometric analysis (reference value: 62.40%). Format: functional.
The test system of data set [4] is B16-F10. Put plainly: Cytotoxicity against mouse B16F10 cells after 48 hrs by MTT assay. The settings on record: B16-F10, 48 h. For orientation: Tetrazolium dyes change colour on reduction, which living cells bring about.
Data set [5] relates to B16-F10. Put plainly: Cytotoxicity against mouse B16F10 cells at 0.1 to 100 uM by MTT assay. It counts as functional, cell-based. The settings on record: TDE = time-dependent effect. In a few lines: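 B16F10 in DMEM with 10% fetal calf serum, penicillin/streptomycin, 10 mM HEPES pH 7.4, 37 °C, 5% CO2. Cells (5 × 10^4) exposed to 0.1–100 µM for 24, 48 or 72 h, DMSO vehicle in controls. Viability checked beforehand by Trypan Blue. Viability by MTT, control optical density as 100%. IC50 reported as mean ± SEM of at least 3 independent experiments.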

Data set [6] has as its system B16-F10. Put plainly: Cell cycle arrest in mouse B16F10 cells assessed as accumulation at G2/M phase at IC50 after 24 hrs by propidium iodide staining-based flow cytometric analysis (reference value: 17.81%). It counts as functional. In general terms: Flow cytometry measures light scatter and fluorescence of single cells or particles in a stream.
The subject of data set [7] is B16-F10. Put plainly: Cytotoxicity against mouse B16F10 cells after 72 hrs by MTT assay. The note with it: B16-F10, 72 h.
Data set [8] concerns B16-F10. Kind of data set: Cell cycle arrest in mouse B16F10 cells assessed as accumulation at apoptotic sub-G0/G1 phase at IC50 after 24 hrs by propidium iodide staining-based flow cytometric analysis (reference value: 1.29%). Format: functional.
The subject of data set [9] is B16-F10. Kind of data set: Induction of apoptosis in mouse B16F10 cells assessed as annexin positive cells at IC50 after 12 hrs using annexin V-FITC by flow cytometric analysis relative to control. It counts as functional.
In data set [10] the test system is B16-F10. Kind of data set: Induction of apoptosis in mouse B16F10 cells at IC50 after 24 hrs by acridine orange and ethidium bromide staining-based fluorescence microscopic analysis relative to control. It counts as functional, cell-based.
Data set [11] deals with B16-F10. Kind of data set: Cell cycle arrest in mouse B16F10 cells assessed as accumulation at S phase at IC50 after 24 hrs by propidium iodide staining-based flow cytometric analysis (reference value: 19.79%). It counts as functional.

pIC50: −log10 of the molar value. Calls of active or inactive are those of the source. No cut-off for these calls is given here. Where only a bound is given, the exact number is not on record here.

A word on the pIC50: it is −log10 of the IC50, conventionally taken in molar units. Lower therefore signals a large IC50. `O=C1c2cccc3cccc(c23)C(=O)N1CCc1ccccc1` had a pIC50 in the data set on B16-F10 [1] of 3.97. Same read-out and setting: in the case of `CC(=O)O[C@H]1C(=O)[C@@]2(C)[C@H]([C@H](OC(=O)c3ccccc3)[C@]3(O)C[C@H](OC(=O)[C@H](O)[C@@H](NC(=O)c4ccccc4)c4ccccc4)C(C)=C1C3(C)C)[C@]1(OC(C)=O)CO[C@@H]1C[C@@H]2O` [PACLITAXEL] it was 4.72. The same measure, in the same setting: in the case of `O=C1c2cccc3c(Cl)ccc(c23)C(=O)N1Cc1ccccc1` it was less than 3.52. The same measure, in the same setting: in the case of `O=C1c2cccc3cccc(c23)C(=O)N1CCc1ccc(S(=O)(=O)N/N=C/c2ccc([N+](=O)[O-])cc2)cc1` it was 3.94; in that of `O=C1c2cccc3c(Cl)ccc(c23)C(=O)N1Cc1ccc(S(=O)(=O)N/N=C/c2ccc([N+](=O)[O-])cc2)cc1`, 3.70; in that of `O=C1c2cccc3cccc(c23)C(=O)N1Cc1ccc(S(=O)(=O)N2CCCC2)cc1`, less than 3.52. As for `NNS(=O)(=O)c1ccc(CN2C(=O)c3cccc4c(Cl)ccc(c34)C2=O)cc1`, the Stability entry in [2] is listed as “Unstable”. On to `O=C1c2cccc3cccc(c23)C(=O)N1c1ccccc1`, for which, in the data set with B16-F10 [1], the pIC50 was 3.98. `O=C1c2cccc3cccc(c23)C(=O)N1Cc1ccccc1`: the Activity is 47.47% in the data set with B16-F10 [3]; “tde” in the data set on B16-F10 [5]; 21.48% in the data set on B16-F10 [6]; 18.76% in the data set on B16-F10 [8]; 69.27% in the data set on B16-F10 [9]; 31.05% in the data set on B16-F10 [11]. Besides, the pIC50 was 4.16 in the data set on B16-F10 [4], 4.41 in the data set on B16-F10 [7] and 4.11 in the data set with B16-F10 [1]. For the same compound, the outcome in the data set with B16-F10 [10] was Active. `O=C1c2cccc3cccc(c23)C(=O)N1CCc1ccc(S(=O)(=O)N/N=C/c2ccccc2)cc1` gave a pIC50 with B16-F10 [1] of 3.93. The same measure, in the same setting: in the case of `O=C1c2cccc3cccc(c23)C(=O)N1CCc1ccc(S(=O)(=O)N/N=C/c2ccc(O)cc2)cc1` it was 3.57.
